From ChEMBL document CHEMBL1914331, “N-O chemistry for antibiotics: discovery of N-alkyl-N-(pyridin-2-yl)hydroxylamine scaffolds as selective antibacterial agents using nitroso Diels-Alder and ene chemistry” (J Med Chem, 2011)

Legend:
PC-3 = experiment: Cytotoxicity against human PC3 cells; type: cell-based
Micrococcus luteus = experiment: Antimicrobial activity against Micrococcus luteus ATCC 10240 after 24 hrs by Kirby-Bauer agar diffusion assay; type: functional
Outline: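 Modified Kirby-Bauer well diffusion. Overnight LB cultures (18–24 h) were standardized in 0.9% saline to 0.5 McFarland and mixed into melted MHII agar at 47–50 °C, giving ~5×10³ CFU/mL. 9 mm wells received 50 µL of 2.0 mM compound in 10:1 MeOH:DMSO. Plates were incubated 24 h at 37 °C, then growth-inhibition zone diameter was measured (mm) by caliper.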

MCF7 = experiment: Cytotoxicity against human MCF7 cells; type: cell-based
HeLa = experiment: Cytotoxicity against human HeLa cells; type: cell-based

SMILES	Activity (PC-3)	diameter of the inhibition zone (DIZ) (Micrococcus luteus)	Activity (MCF7)	Activity (HeLa)
Cc1ccnc(N=O)c1	Non-toxic	<=14 mm	Non-toxic	Non-toxic
C=C(C)C(C)(C)N(O)c1cc(C)on1	Non-toxic	>14 mm	Non-toxic	Non-toxic
CC(C)(C)OC(=O)NO	Non-toxic	<=14 mm	Non-toxic	Non-toxic
C[C@H](NC(=O)OC(C)(C)C)C(=O)NO	Non-toxic	<=14 mm	Non-toxic	Non-toxic
CC(C)C[C@H](NC(=O)OC(C)(C)C)C(=O)NO	Non-toxic	<=14 mm	Non-toxic	Non-toxic
Cc1cccc(N=O)n1	Non-toxic	<=14 mm	Non-toxic	Non-toxic
O=Nc1ccccn1	Non-toxic	<=14 mm	Non-toxic	Non-toxic
CCc1cccc(N=O)n1	Non-toxic	<=14 mm	Non-toxic	Non-toxic
Cc1cccnc1N=O	Non-toxic	<=14 mm	Non-toxic	Non-toxic
O=Nc1ccc(Cl)cn1	Non-toxic	<=14 mm	Non-toxic	Non-toxic
O=Nc1ccc(Br)cn1	Non-toxic	<=14 mm	Non-toxic	Non-toxic
O=Nc1ccc(I)cn1	Non-toxic	<=14 mm	Non-toxic	Non-toxic
O=Nc1ncc(Cl)cc1Cl	Non-toxic	<=14 mm	Non-toxic	Non-toxic
Cc1nc(N=O)ccc1Br	Non-toxic	<=14 mm	Non-toxic	Non-toxic
O=Nc1ncc(C(F)(F)F)cc1Cl	Non-toxic	<=14 mm	Non-toxic	Non-toxic
O=Nc1ccc2ccccc2n1	Non-toxic	<=14 mm	Non-toxic	Non-toxic
Cc1cc(N=O)no1	Non-toxic	<=14 mm	Non-toxic	Non-toxic
CC(C)(C)O[C@@H]1C=CC[C@H]1N(O)c1ccc(Cl)cn1	Non-toxic	>14 mm	Non-toxic	Non-toxic
C=C(CN(O)c1cc(C)on1)c1ccccc1	Non-toxic	>14 mm	Non-toxic	Non-toxic
COc1ccc(CON(C)c2ccccn2)cc1	Non-toxic	<=14 mm	Non-toxic	Non-toxic
CCCN(OCc1ccc(OC)cc1)c1ccccn1	Non-toxic	<=14 mm	Non-toxic	Non-toxic
CCCCCCN(OCc1ccc(OC)cc1)c1ccccn1	Non-toxic	<=14 mm	Non-toxic	Non-toxic
COc1ccc(CON(CCc2ccccc2)c2ccccn2)cc1	Non-toxic	<=14 mm	Non-toxic	Non-toxic
C=CCN(OCc1ccc(OC)cc1)c1ccccn1	Non-toxic	<=14 mm	Non-toxic	Non-toxic
COc1ccc(CON(Cc2cccc(Oc3ccccc3)c2)c2ccccn2)cc1	Non-toxic	<=14 mm	Non-toxic	Non-toxic
COc1ccc(CON(Cc2ccc(C(F)(F)F)cc2)c2ccccn2)cc1	Non-toxic	<=14 mm	Non-toxic	Non-toxic

SMILES	Activity (PC-3)	diameter of the inhibition zone (DIZ) (Micrococcus luteus)	Activity (MCF7)	Activity (HeLa)
COc1ccc(CON(Cc2ccc(OC(F)(F)F)cc2)c2ccccn2)cc1	Non-toxic	<=14 mm	Non-toxic	Non-toxic
COc1ccc(CON(Cc2ccccc2)c2cccnc2)cc1	Non-toxic		Non-toxic	Non-toxic
COc1ccc(CON(Cc2ccccc2)Cc2ccccn2)cc1	Non-toxic		Non-toxic	Non-toxic
CC(C)(C)OC1C=C[C@@H](N(O)c2ccc(Cl)cn2)C1 (mixture of isomers)	Non-toxic	>14 mm	Non-toxic	Non-toxic
CC(C)OC1C=C[C@@H](N(O)c2ccc(Cl)cn2)C1 (mixture of isomers)	Non-toxic	>14 mm	Non-toxic	Non-toxic
COC1C=C[C@@H](N(O)c2ccc(Br)cn2)C1 (mixture of isomers)	Non-toxic	>14 mm	Non-toxic	Non-toxic
CC(C)OC1C=C[C@@H](N(O)c2ccc(Br)cn2)C1 (mixture of isomers)	Non-toxic	>14 mm	Non-toxic	Non-toxic
CC(C)(C)OC1C=C[C@@H](N(O)c2ccc(Br)cn2)C1 (mixture of isomers)	Non-toxic	>14 mm	Non-toxic	Non-toxic
COC1C=C[C@@H](N(O)c2cccc(C)n2)C1 (mixture of isomers)	Non-toxic	>14 mm	Non-toxic	Non-toxic
Cc1cccc(N(O)[C@@H]2C=CC(OC(C)C)C2)n1 (mixture of isomers)	Non-toxic	>14 mm	Non-toxic	Non-toxic
COC1C=C[C@@H](N(O)c2cc(C)on2)C1 (mixture of isomers)	Non-toxic	>14 mm	Non-toxic	Non-toxic
Cc1cc(N(O)[C@@H]2C=CC(OC(C)(C)C)C2)no1 (mixture of isomers)	Non-toxic	>14 mm	Non-toxic	Non-toxic
C=C(C)C(C)N(O)C(=O)[C@H](C)NC(=O)OC(C)(C)C (mixture of isomers)	Non-toxic	<=14 mm	Non-toxic	Non-toxic
O=C(Cc1ccccc1)N1OC2C=CC1C2 (racemic)	Non-toxic	<=14 mm	Non-toxic	Non-toxic
O=C(Cc1ccccc1)N1OC2C=CC1CC2 (racemic)	Non-toxic	<=14 mm	Non-toxic	Non-toxic
O=C(c1ccccc1)N1OC2C=CC21 (racemic)	Non-toxic	<=14 mm	Non-toxic	Non-toxic
CC(C)(C)OC(=O)N1OC2C=CC1C2 (racemic)	Non-toxic	<=14 mm	Non-toxic	Non-toxic
Brc1ccc(N2OC3C=CC2CC3)nc1 (racemic)	Non-toxic	<=14 mm	Non-toxic	Non-toxic
Clc1ccc(N2OC3C=CC2C3)nc1 (racemic)	Non-toxic	<=14 mm	Non-toxic	Non-toxic
Brc1ccc(N2OC3C=CC2C3)nc1 (racemic)	Non-toxic	<=14 mm	Non-toxic	Non-toxic
Cc1cccc(N2OC3C=CC2C3)n1 (racemic)	Non-toxic	<=14 mm	Non-toxic	Non-toxic
Cc1cccc(N2OC3C=CC2CC3)n1 (racemic)	Non-toxic	<=14 mm	Non-toxic	Non-toxic
Cc1cc(N2OC3C=CC2C3)no1 (racemic)	Non-toxic	<=14 mm	Non-toxic	Non-toxic
CO[C@@H]1C=C[C@@H](N(O)C(=O)Cc2ccccc2)C1 (racemic)	Non-toxic	<=14 mm	Non-toxic	Non-toxic
CC(C)(C)O[C@@H]1C=C[C@@H](N(O)C(=O)Cc2ccccc2)C1 (racemic)	Non-toxic	<=14 mm	Non-toxic	Non-toxic
